KCNQ1 act – potentiators or activators of human KCNQ1 potassium channel; CHO-K1 KCNQ1, thallium flux FluxOR fluorescence; active compounds read high; B-score at 10 µM; hit rate 0.35% among 310,000; AID 2648;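 active means fluorescence ratio B-score, a plate-corrected score, at least three library SD, with initial intensity B-score within 5 SD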
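Medium – assay buffer, equal DMSO in all wells · Material – CHO-K1 cell line with stable KCNQ1 potassium channel expression · Signal – kinetic FluxOR thallium fluorescence, 10-s 1-Hz baseline, 110-s post-stimulus read · Compound – single concentration per compound, DMSO matched to controls · Schedule – 37 °C overnight plating, 90-min dark dye load, 20-min compound pretreatment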
hERG rescue – hERG (human) protection from proarrhythmic block. Q12809. CHO-hERG, FluxOR thallium flux, dofetilide IC70 present. activation (rescue from dofetilide block), less the hit threshold, % at 10 µM. hit rate 0.51% among 310,000;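 active means activation above the mean of controls blocked by dofetilide plus 5 SD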;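 further: thallium influx through hERG after potassium depolarization seen as dye fluorescence rise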
KCNK9 inh – human KCNK9 channel inhibition | Q9NPC2 | HEK293 KCNK9, FluxOR thallium flux fluorescence; active compounds read low | B-score at 10 µM | hit rate 1.2% among 310,000;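 active means ratio B-score over 3 SD below the library mean, with starting fluorescence within 5 SD of its mean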;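 further: negative B-score means less thallium flux so channel inhibition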
KCNK3 inh – human KCNK3 channel inhibition, primary screen; O14649; CHO-KCNK3 thallium flux, FluxOR fluorescence; active compounds read low; B-score at 10 µM; hit rate 0.84% among 340,000; AID 602410;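 active means B-score under library mean minus 4 SD, starting fluorescence ratio at most library mean plus 5 SD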;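 further: more negative B-score means stronger inhibition of thallium flux through KCNK3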
KCNQ1 inh – inhibitors of human KCNQ1 potassium channel; P51787; CHO-K1 KCNQ1, FluxOR thallium flux fluorescence; active compounds read high; B-score at 10 µM; hit rate 1.3% among 310,000;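 active means compounds whose thallium flux B-score, printed positive for inhibition, exceeds three library SD while starting fluorescence stays within three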;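 further: channel opened by potassium depolarization with thallium stimulus after 20 min compound exposure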
Cl transport mod – modulators of human KCC2 chloride dependent transport; AID 1456; B-score of Tl+ flux slope (higher = more flux/activation; lower = inhibition) at 10 µM; KCC2 cells, thallium flux FluoZin-2 fluorescence; hit rate 2.2% among 190,000;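 active means thallium flux slope and its plate-corrected score both differing from the plate sample mean at a set confidence after two filtering rounds, in either direction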;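 further: slope of fluorescence scaled to starting intensity during 10 to 20 s after thallium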
KCNK9 block conf – human KCNK9 inhibitor confirmation. shares compounds with KCNK9 inh. HEK293 KCNK9 cells, FluxOR thallium flux fluorescence. inhibition, % at 10 µM. hit rate 43% among 4,900. AID 492992;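 active means thallium signal inhibited by more than 5 SD of the compound-free buffer control wells, on both duplicate plates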
Kir2-1 spec – tests whether KCNK9 modulators also affect mouse Kir2.1. shares compounds with KCNK9 inh. Kir2.1 cells, FluxOR thallium flux fluorescence. inhibition, % at 10 µM. hit rate 4% among 4,900. AID 492993;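 active means thallium signal drop more than 5 SD beyond the mean of the no-compound control wells, seen in both duplicate plates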;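 further: signal is fluorescence rise after thallium addition divided by baseline fluorescence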
Target sequence (P35561 whole entry, looked up): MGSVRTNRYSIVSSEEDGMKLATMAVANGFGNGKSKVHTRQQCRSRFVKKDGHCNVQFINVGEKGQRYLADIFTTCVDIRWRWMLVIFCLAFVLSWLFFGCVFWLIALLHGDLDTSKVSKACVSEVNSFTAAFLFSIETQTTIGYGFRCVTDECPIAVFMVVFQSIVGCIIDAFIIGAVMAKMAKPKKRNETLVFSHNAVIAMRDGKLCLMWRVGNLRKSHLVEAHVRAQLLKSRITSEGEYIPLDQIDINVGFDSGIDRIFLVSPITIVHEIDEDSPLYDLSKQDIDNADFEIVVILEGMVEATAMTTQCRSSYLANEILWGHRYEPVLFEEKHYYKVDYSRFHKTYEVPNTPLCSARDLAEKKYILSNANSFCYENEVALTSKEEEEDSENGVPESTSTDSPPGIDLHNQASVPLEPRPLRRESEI
HEK293 Tl ctr – second check of KCNK9 modulator effects in non-induced HEK293 cells; shares compounds with KCNK9 inh; FluxOR thallium flux; inhibition, % at 10 µM; hit rate 40% among 4,900;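 active means thallium signal drop beyond 5 SD of the untreated control mean, on both duplicate plates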
A number is an active result; n = inactive; x = no result given. Compounds with a hit are over-represented: about 4.1% of the library has one in this group of screens.

SMILES | KCNQ1 act | hERG rescue | KCNK9 inh | KCNK3 inh | KCNQ1 inh | Cl transport mod | KCNK9 block conf | Kir2-1 spec | HEK293 Tl ctr
Cc1ccc(N/C(N)=N/c2nc(CSc3ccc(C)cc3)cc(=O)[nH]2)cc1 | x | x | x | n | x | n | x | x | x
CC[C@H](C)[C@@H](C(=O)NCCCCCCCCCCC(=O)N1CCNCC1)n1cc(CCCCCN)nn1 | x | x | x | n | x | x | x | x | x
Cc1ccc(CNCC2CCCO2)s1 (stereo not drawn) | n | n | n | n | n | x | x | x | x
CCCCN(C(=O)c1cccc2c(=O)c(C)c(-c3ccccc3)oc12)c1ccccc1 | n | n | -10 | n | n | n | 40% | n | 34%
CCNCC(=O)N1c2ccccc2CCc2ccc(NC(=O)OCC)cc21 | n | n | -11 | n | n | x | 54% | n | 34%
Cc1ccc(Cl)cc1N1CCN(Cc2nc3c(c(=O)[nH]c(=O)n3C)n2Cc2ccccc2F)CC1 | n | n | -8.81 | n | n | x | n | n | n
CCCS(=O)(=O)N1CCCC(C(=O)Oc2ccc(Cl)cc2)C1 (stereo not drawn) | n | n | n | n | n | x | x | x | x
Nc1cc(=O)[nH]c(SCC(=O)Nc2cccc(S(=O)(=O)N3CCCCC3)c2)n1 | x | x | x | n | x | x | x | x | x
CC(C)(C)c1ccc(C(=O)NCCC(=O)N2CCCC2)cc1 | n | n | n | n | n | x | x | x | x
COc1ccc(C(=O)CC(=O)c2ccccc2O)cc1 | n | n | n | n | n | x | x | x | x
O=C(NC1CCCCC1)c1cc(F)cc2c1OCOC2 | n | n | n | n | n | n | x | x | x
CCc1ccc(-c2cc(C)no2)cc1S(=O)(=O)N1CCN(c2cc(C)ccc2C)CC1 | n | n | n | n | n | x | n | n | n
Clc1cccc(COn2c(-c3ccc(Cl)cc3Cl)nc3ncccc32)c1 | n | n | -8.8 | n | n | x | 46% | n | 35%
CCCOc1cccc(C2C(C(=O)c3ccco3)=C(O)C(=O)N2c2nnc(C)s2)c1 (stereo not drawn) | n | n | n | n | n | x | x | x | x
Cc1cc(C)c(S(=O)(=O)N2CCC(C(=O)NCc3ccc(Cl)cc3Cl)CC2)c(C)c1 | n | n | n | n | n | n | n | n | n
CS/C(=N\S(=O)(=O)c1ccc(N)cc1)NS(=O)(=O)c1cccs1 | n | n | n | n | n | x | x | x | x
NC(=O)C1CCCN(CC(=O)Nc2cc(S(=O)(=O)N3CCOCC3)ccc2N2CCCC2)C1 (stereo not drawn) | x | x | x | n | x | x | x | x | x
O=C(c1cc(COc2ccc(F)c(F)c2)on1)N1CCN(C/C=C/c2ccccc2)CC1 | n | n | n | n | n | x | x | x | x
Cc1ncc([N+](=O)[O-])n1S(=O)(=O)c1ccc2c(c1)OCCO2 | x | x | x | n | x | x | x | x | x
CC(O)Cn1c(N2CCCC2)nc2c1c(=O)n(C)c(=O)n2C (stereo not drawn) | n | n | n | n | n | x | x | x | x
COc1cc(C)c(NC(=O)COc2ccc3c(c2)CCC3)cc1OC | x | x | x | n | x | x | x | x | x
COc1ccccc1NC(=O)Cc1nnc(SCC(=O)Nc2nccs2)n1C | n | n | n | n | n | x | x | x | x
CCc1ccc(CSc2nccn2-c2ccccc2)cc1 | n | n | n | n | n | x | n | n | n
O=C(CSc1nnnn1Cc1ccccc1)c1ccc(F)cc1 | n | n | n | n | n | n | x | x | x
CC(C)N(Cc1ccccc1)S(=O)(=O)c1cccs1 | n | n | -8.5 | -11.4 | n | x | 40.0% | n | 37.0%
SMILES | KCNQ1 act | hERG rescue | KCNK9 inh | KCNK3 inh | KCNQ1 inh | Cl transport mod | KCNK9 block conf | Kir2-1 spec | HEK293 Tl ctr
Brc1ccc(Cn2c(-c3ccc(Br)o3)nc3ccccc32)o1 | n | n | -8.8 | n | n | n | n | n | 32%
CC(CCN1CCN(c2ccccc2)CC1)c1ccccc1 (stereo not drawn) | n | n | n | n | n | x | x | x | x
CCCCc1ccc(-c2ccc(Br)cc2)nc1 | n | n | n | n | n | x | n | n | n
O=C(O)Cc1sc(N/N=C\c2ccncc2)nc1-c1ccccc1 | n | n | -11 | n | n | n | 25% | n | n
COc1ccc2c(c1)CC/C(=C\Nc1ccc3c(c1)OCO3)C2=O | n | n | n | n | n | x | x | x | x
C[C@]12C=CC(=O)C=C1CC[C@@H]1[C@@H]2[C@@H](O)C[C@@]2(C)[C@H]1CC[C@]2(O)C(=O)COC(=O)CCC(=O)NCCc1ccc(O)cc1 | n | n | n | n | n | x | x | x | x
Cc1cc(Cl)ccc1C(=O)C1CCCN(C(=O)c2ccsc2)C1 (stereo not drawn) | n | n | n | n | n | x | n | n | n
Cn1nnnc1SCC(=O)Nc1cc(S(=O)(=O)N2CCCC2)ccc1Cl | n | n | n | n | n | n | x | x | x
C=CCOc1cccc(C(=O)N2CCCC(Nc3ccc4c(c3)OCCO4)C2)c1 (stereo not drawn) | n | n | n | n | n | x | n | n | n
COc1cc(NC(=O)CSc2nc(C)c(C)c(C)n2)c(C)cc1[N+](=O)[O-] | n | n | n | n | n | n | x | x | x
C=CCc1cccc2cc(C(=O)Nc3cccc(C(=O)O)c3)c(=O)oc12 | n | n | n | x | n | n | x | x | x
COCCn1c(SCC(=O)Nc2ccc(F)cc2)nc2ccccc2c1=O | n | n | n | n | n | x | x | x | x
CCN1CC2=C(OC(N)=C(C#N)C2c2cccs2)/C(=C/c2cccs2)C1 (stereo not drawn) | n | n | -8.9 | n | n | n | 35% | n | 31%
c1ccc(Cn2nnc(CNc3ccccc3)c2-c2c(CNc3ccccc3)nnn2Cc2ccccc2)cc1 | n | n | -17.2 | n | n | n | 63.5% | n | 36.5%
O=C(OC1CCN(c2ncc(C(F)(F)F)cc2Cl)CC1)c1ccccc1 | n | n | n | n | n | n | x | x | x
COC(=O)C1=C(C)NC(=O)C1(NC(=O)CN1CCCC1=O)C(F)(F)F (stereo not drawn) | n | n | n | n | n | n | x | x | x
COc1ccc(-c2oc3ccccc3c2C#Cc2cncn2C)cc1 | x | x | x | n | x | x | x | x | x
CS(=O)(=O)c1ccccc1-c1nnc(NC(=O)C2=COCCO2)o1 | n | n | n | n | n | x | x | x | x
Cc1cc(Cl)ccc1C(=O)C1CCCN(C(=O)c2cc(C(C)C)no2)C1 (stereo not drawn) | n | n | n | n | n | n | n | n | n
COCc1ccc(C(=O)N2CCCC(Nc3ccc(C(C)C)cc3)C2)s1 (stereo not drawn) | n | n | n | n | n | x | n | n | n
O=C(C/C=N/OCc1ccccc1F)c1cnc(-c2ccc(Cl)cc2)s1 | n | n | n | n | n | x | n | n | n
COC(=O)c1ccc(C(=O)N2CCCC(Nc3ccc(C(C)C)cc3)C2)cc1 (stereo not drawn) | n | n | n | n | n | x | x | x | x

Screening data deposited in PubChem BioAssay by several laboratories.
